Results from the RNAGym collection of RNA variant scans (doi:10.1126/science.aae0568).
Variants at the floor of the assay were thinned out.

B1: tRNA (parent)
chain: GUUCCGUUGGCGUAAUGGUAACGCGUCUCCCUCCUAAGGAGAAGACUGCGGGUUCGAGUCCCGUACGGAACG

Variants of: B1
Test: yeast fitness relative to wild type (ratio to wild type); higher = fitter; tRNA-Arg(CCU), competitive growth, 37 C, YPD
How it was run: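 For this measurement, the tRNA-Arg(CCU) gene was varied by chemical synthesis at a 3% per-site mutation rate across 69 sites, and each variant was placed at the native genomic locus in Saccharomyces cerevisiae. The pooled strains went through a 24-hour competition in YPD at 37°C in six parallel replicates, with amplicons from start and end populations read by 100-nucleotide paired-end sequencing. Darwinian fitness relative to wild type followed from the change in each genotype's frequency. Genotypes needed ≥ 100 starting reads, and estimates < 0.5 were set to 0.5.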

Going from C49G G52A A69U to U53C A65C, the yeast fitness rises from 0.542 to 0.878.

Going from U53C A65U to G51C C66U, the yeast fitness falls from 0.788 to 0.565.

G51C C66A and G51A C61U C66G cannot be ordered by yeast fitness: at most 0.5 for the first, at most 0.5 for the second.

Compared with U53A, U53C is higher in yeast fitness: 0.653 for the first, 0.875 for the second.

Going from U53G to G50A A70U, the yeast fitness rises from 0.629 to 0.805.

Going from G50A A70G to G50A G52U G67C, the yeast fitness falls from 1.06 to at most 0.5.

Compared with G52C A70U, G52C A65C is higher in yeast fitness: 0.804 for the first, 0.907 for the second.

Compared with G52C A65U, G52C A65G is lower in yeast fitness: 0.614 for the first, 0.613 for the second.

First: C49U C61G
Second: C49U G58C
The yeast fitness of the first is lower: 0.689 for the first, 1 for the second.

Compared with G51C C61G, C49U U54A is lower in yeast fitness: 1.04 for the first, 0.736 for the second.

Going from C49U U54C to G51A C66U, the yeast fitness falls from 0.864 to 0.82.

Compared with G51A C66A, G51C A65C is higher in yeast fitness: 0.555 for the first, 0.71 for the second.

Going from G51C A65U to G51A A65C, the yeast fitness rises from 0.597 to 0.75.

First: G51A A65G
Second: G51A A65U
The yeast fitness of the first is higher: 0.852 for the first, 0.66 for the second.

Going from G50C G58U G68U A69G to G52C A57C G63C, the yeast fitness rises from 0.508 to 0.519.

Compared with G52A G67C, G52A G67U is lower in yeast fitness: 0.796 for the first, 0.619 for the second.

Compared with G51A U53G G68A, G50A C62G is higher in yeast fitness: at most 0.5 for the first, 1.03 for the second.

First: G50A C62U
Second: C49G G52A
The yeast fitness of the first is higher: 1 for the first, 0.898 for the second.

First: U53A G68A
Second: G52A A57C A70G
The yeast fitness of the first is higher: 0.574 for the first, 0.524 for the second.

Going from G50C A57U C61A to C49G G50C, the yeast fitness rises from at most 0.5 to 0.613.

Going from C49G G50A to U53A A65U, the yeast fitness falls from 0.667 to 0.601.

Compared with U53A A65G, G52A C62U G63A is lower in yeast fitness: 0.571 for the first, at most 0.5 for the second.

Compared with G51C C62U A70U, C49U G56U is higher in yeast fitness: at most 0.5 for the first, 0.677 for the second.

First: C49U G56A
Second: C49U G56C
The yeast fitness of the first is higher: 1.03 for the first, 0.58 for the second.

Going from C49U C62U to C49U C62A, the yeast fitness falls from 0.869 to 0.787.

Compared with G51A U59A G67C, G51C U54A A57C is higher in yeast fitness: at most 0.5 for the first, 0.859 for the second.

First: C49U G67A A69U
Second: G52C U64A
The yeast fitness of the first is lower: at most 0.5 for the first, 0.573 for the second.

Compared with G50C A70U, G50C A70G is lower in yeast fitness: 0.875 for the first, 0.681 for the second.

First: C49G U54A G68U A69U
Second: C49U G51C G68A
The yeast fitness of the first is higher: 0.566 for the first, at most 0.5 for the second.

Going from G51C G52C U59A to U53C C61G G67A A69C, the yeast fitness falls from 0.614 to 0.552.

Compared with C49U U59A C61A, C49G U59C is higher in yeast fitness: at most 0.5 for the first, 0.761 for the second.

Going from C49G U59A to C49G C60U A69G, the yeast fitness falls from 0.785 to at most 0.5.

First: U53A G56C C60A A70G
Second: G52C A69C
The yeast fitness of the first is lower: 0.58 for the first, 0.687 for the second.

First: C49U C62U A69U
Second: G51C G68C
The yeast fitness of the first is higher: 0.948 for the first, 0.641 for the second.

First: G50C C55A C60A
Second: G51A U53C
The yeast fitness of the first is lower: at most 0.5 for the first, 0.745 for the second.

Going from G52A G58C A70G to G50U, the yeast fitness rises from at most 0.5 to 0.961.

First: G50A
Second: G50C
The yeast fitness of the first is higher: 1 for the first, 0.844 for the second.

Compared with C49U G67A, C49U U53A C66U A70U is lower in yeast fitness: 0.879 for the first, at most 0.5 for the second.

Going from G51A A57G to G51C A70U, the yeast fitness falls from 0.819 to 0.662.

C49U G56C A70C and G50A C62A G68A cannot be ordered by yeast fitness: at most 0.5 for the first, at most 0.5 for the second.

Compared with G52A G58A A65G, G51A U59A C61U G67A is lower in yeast fitness: 0.684 for the first, at most 0.5 for the second.

G52A C61A A69U and G51C G56A C62G C66A A70G cannot be ordered by yeast fitness: at most 0.5 for the first, at most 0.5 for the second.

C49G U53C C55A G63A and G50A G56A C62G A70U cannot be ordered by yeast fitness: at most 0.5 for the first, at most 0.5 for the second.

First: C49G G56A A65C
Second: G50A G56C G63A
The yeast fitness of the first is lower: 0.543 for the first, 0.561 for the second.

Going from G51A C61A C66A to G52A C66U, the yeast fitness rises from at most 0.5 to 0.706.

Compared with G52A C66A, G50C U53C U54A is lower in yeast fitness: 0.649 for the first, at most 0.5 for the second.

Compared with U53A C66A, G51C U59C is higher in yeast fitness: at most 0.5 for the first, 0.523 for the second.

First: G52C U53C G67C
Second: C49G U53A
The yeast fitness of the first is lower: at most 0.5 for the first, 0.627 for the second.

First: U53A G56A
Second: G51A G52C C61U
The yeast fitness of the first is higher: 0.636 for the first, 0.536 for the second.

G51C U54A G56C and G52A C55G A69U cannot be ordered by yeast fitness: at most 0.5 for the first, at most 0.5 for the second.

First: C49U G52C
Second: G51A A69U A70G
The yeast fitness of the first is higher: 0.547 for the first, 0.543 for the second.

Compared with C49G G68C, C49G G68A is higher in yeast fitness: 0.704 for the first, 0.953 for the second.

Going from G52A A57U C61G to G50A U53C C62A A69U, the yeast fitness rises from at most 0.5 to 0.517.

Going from G50C A65C to G50A G56C, the yeast fitness rises from 0.602 to 0.635.

Compared with G50A G56A, C49U U54C C66G is lower in yeast fitness: 1.04 for the first, at most 0.5 for the second.

Going from C49U G52C A57C G63C to C49G C62U, the yeast fitness rises from at most 0.5 to 0.79.

First: G52C C60A
Second: G52C C60U
The yeast fitness of the first is higher: 0.641 for the first, 0.533 for the second.

Going from G51A G52A to G50A C55A C66A, the yeast fitness falls from 0.571 to 0.543.

First: C49U G51C C55A
Second: G50A G68C
The yeast fitness of the first is lower: 0.618 for the first, 0.635 for the second.

First: G52C G63A
Second: U53A C61U U64A
The yeast fitness of the first is higher: 0.642 for the first, at most 0.5 for the second.

First: G51A A57C C66U
Second: G50C U54C A57G
The yeast fitness of the first is higher: 0.59 for the first, at most 0.5 for the second.

Compared with C49G U54G, C49G U54A is higher in yeast fitness: 0.625 for the first, 0.637 for the second.

Going from G52A G63A G67A to C49U, the yeast fitness rises from 0.553 to 0.995.

First: G50A U59G
Second: G50A U59C
The yeast fitness of the first is lower: 0.846 for the first, 0.863 for the second.

Compared with U53G G56C C60A, U53A A57U A65U is higher in yeast fitness: at most 0.5 for the first, 0.725 for the second.

G51A A57C U59C and G52C C55A cannot be ordered by yeast fitness: at most 0.5 for the first, at most 0.5 for the second.

First: G52C C55G
Second: G50C U59C
The yeast fitness of the first is higher: 0.843 for the first, 0.721 for the second.

Going from G50U G67A to C49U A69U A70G, the yeast fitness falls from 0.821 to 0.687.

First: G52A A57C
Second: G52A A57U
The yeast fitness of the first is higher: 0.789 for the first, 0.516 for the second.

Compared with U53A A57G, U53A C55A is higher in yeast fitness: 0.556 for the first, 0.756 for the second.

G52A C55U and G52A C55G are the same in yeast fitness: 0.561 for the first, 0.561 for the second.

First: G52A C55A
Second: G50C G58A C66U
The yeast fitness of the first is higher: 0.581 for the first, 0.538 for the second.

U53A G58U C61U C62A and G52A G56U A70U cannot be ordered by yeast fitness: at most 0.5 for the first, at most 0.5 for the second.

Going from U53A C62U to C49G C66A G67U, the yeast fitness falls from 0.827 to at most 0.5.

Compared with G51A U59A C62G, G51U C61U is higher in yeast fitness: at most 0.5 for the first, 0.747 for the second.

First: G50C G51A C62U
Second: U53A A70G
The yeast fitness of the first is lower: at most 0.5 for the first, 0.594 for the second.

Compared with G51C G58A, U53C C60U is lower in yeast fitness: 0.789 for the first, 0.638 for the second.

Going from G50U A69U to G51A C61G, the yeast fitness falls from 1.02 to 0.588.

Compared with G51A C61A, G51A C61U is higher in yeast fitness: 0.536 for the first, 1.11 for the second.

Going from G51C A69U to G51A C55U G58A, the yeast fitness falls from 0.624 to 0.606.

Going from C49G C60U A65C to G50C U64C, the yeast fitness rises from at most 0.5 to 0.967.

Going from G52C C62G to G52C C62A, the yeast fitness falls from 0.646 to 0.596.

Going from U53G A57C to U53G A57U, the yeast fitness rises from at most 0.5 to 0.626.

With C49U C62U G67A the yeast fitness was 0.573.
